Experimental data from publication PMC3569009 (Journal of neurochemistry, 2012).

How the values were obtained:
α2β4-nAChR = α2β4-nAChR (Homo sapiens, UniProt P30926+Q15822); assay: two-electrode voltage clamp, Xenopus oocytes, peak inward current; assay type: cell-based
Method in brief: (§1)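 Human α2 and β4 (plus β3 for trinary) subunit cRNAs, ~4 ng each at 1:1 or 1:1:1, are injected into stage VI oocytes. Two to 7 days later, oocytes are clamped at –70 mV in Ringer, pH 7.5.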

α2β4β3-nAChR = α2β4β3-nAChR (Homo sapiens, UniProt P30926+Q15822); assay: as above; assay type: cell-based
Method in brief: as §1

α2β4-nAChR, sequence (Q15822 27-529): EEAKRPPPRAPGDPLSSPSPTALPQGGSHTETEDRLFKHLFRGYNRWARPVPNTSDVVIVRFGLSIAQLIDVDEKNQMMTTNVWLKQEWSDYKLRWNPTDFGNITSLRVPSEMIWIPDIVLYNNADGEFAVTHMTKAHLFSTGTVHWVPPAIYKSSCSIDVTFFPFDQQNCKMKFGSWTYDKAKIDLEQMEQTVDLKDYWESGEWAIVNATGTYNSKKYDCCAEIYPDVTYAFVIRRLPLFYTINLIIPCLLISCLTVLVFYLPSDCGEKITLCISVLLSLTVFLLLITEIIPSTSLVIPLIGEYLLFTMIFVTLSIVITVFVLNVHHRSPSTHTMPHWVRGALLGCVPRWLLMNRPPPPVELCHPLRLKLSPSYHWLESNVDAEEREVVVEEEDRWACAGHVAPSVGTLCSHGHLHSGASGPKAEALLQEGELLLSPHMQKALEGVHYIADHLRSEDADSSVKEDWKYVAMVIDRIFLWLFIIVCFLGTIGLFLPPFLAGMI
α2β4-nAChR, sequence (P30926 22-498): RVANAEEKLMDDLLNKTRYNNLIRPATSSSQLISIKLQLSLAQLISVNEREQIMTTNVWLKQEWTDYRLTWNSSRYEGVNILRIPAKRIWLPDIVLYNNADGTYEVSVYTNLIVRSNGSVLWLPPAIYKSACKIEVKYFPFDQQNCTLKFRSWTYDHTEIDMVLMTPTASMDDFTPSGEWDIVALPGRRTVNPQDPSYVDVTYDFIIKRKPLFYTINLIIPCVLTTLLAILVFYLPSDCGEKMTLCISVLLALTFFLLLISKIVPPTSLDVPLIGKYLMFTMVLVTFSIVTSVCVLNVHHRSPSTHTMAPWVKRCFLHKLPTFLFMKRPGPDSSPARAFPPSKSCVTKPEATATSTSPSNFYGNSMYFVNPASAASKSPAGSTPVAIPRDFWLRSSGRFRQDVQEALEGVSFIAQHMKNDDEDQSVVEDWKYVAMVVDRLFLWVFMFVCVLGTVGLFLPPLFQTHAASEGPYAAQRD
α2β4β3-nAChR, sequence (Q15822 27-529): as the sequence (Q15822 27-529) above
α2β4β3-nAChR, sequence (P30926 22-498): as the sequence (P30926 22-498) above
α2β4β3-nAChR, sequence (Q05901 22-458 partner): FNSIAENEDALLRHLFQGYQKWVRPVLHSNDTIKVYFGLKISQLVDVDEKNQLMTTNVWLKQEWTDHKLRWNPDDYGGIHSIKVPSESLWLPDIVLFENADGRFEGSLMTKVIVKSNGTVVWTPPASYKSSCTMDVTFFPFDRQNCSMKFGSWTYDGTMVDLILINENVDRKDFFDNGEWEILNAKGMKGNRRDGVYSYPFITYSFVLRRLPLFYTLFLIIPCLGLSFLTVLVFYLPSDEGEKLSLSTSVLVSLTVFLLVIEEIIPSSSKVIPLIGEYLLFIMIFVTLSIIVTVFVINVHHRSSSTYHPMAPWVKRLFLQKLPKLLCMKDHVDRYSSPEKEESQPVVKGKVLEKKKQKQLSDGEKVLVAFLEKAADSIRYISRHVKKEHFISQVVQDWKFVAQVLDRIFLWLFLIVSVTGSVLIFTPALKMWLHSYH

In the case of `CN1CCC[C@H]1c1cccnc1` [nicotine], the EC50 (α2β4-nAChR) is reported as 8.6 µM and the EC50 (α2β4β3-nAChR) is reported as 7.3 µM.
